The structures appear in SMILES notation. Activity calls are given as the source filed them. The rule behind the calls is not given here. Residues, ends and D or L forms follow the SMILES beside them.

Data set [1] relates to Mus musculus. The data set can be described thus: Acute toxicity in Swiss albino mouse assessed as structural abnormality in liver up to 2000 mg/kg, po administered as single dose through gavage measured after 14 days by haematoxylin and eosin staining based assay. To be noted: in vivo, 336 h. It counts as organism-based. A digest of the protocol:
(§1)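 Mice given vehicle or 50, 300 or 2000 mg Kg⁻¹ after 4 h fasting, three per group, following OECD 2001 guidance. At 14 days, one control animal and one 2000 mg Kg⁻¹ animal were sacrificed. Myocardium, liver and kidney were examined histologically by H and E staining.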

Data set [2] relates to Mus musculus. The data set is described as follows: Analgesic activity in Swiss albino mouse assessed as reduction in capsaicin-induced paw licking at 5 to 10 mg/kg, ip dosed 30 mins before capsaicin injection measured for 10 mins in presence of voltage-gated sodium channel opener veratrine pre-treated 30 mins before compound dosing. It counts as functional, organism-based. The gist of the method: (§2)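 Mice of either sex (25-35 g), 5 per group. The modulator is given 30 min before the test compound, and capsaicin 30 min after that: substance P 10 µg/kg, L-arginine 40 mg/kg, L-NAME 20 mg/kg, veratrine 125 µg/kg, A23187 20 µg/kg, glipizide 30 µg/kg. Capsaicin is 1.6 μg in 20 μL intraplantar. Paw lickings are counted for 10 min.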

Data set [3] has as its system Mus musculus. The data set is described as follows: Analgesic activity in Swiss albino mouse assessed as reduction in capsaicin-induced paw licking at 5 to 10 mg/kg, ip dosed 30 mins before capsaicin injection measured for 10 mins in presence of ATP-sensitive potassium channel blocker glipizide pre-treated 30 mins before compound dosing. It counts as functional, organism-based. The gist of the method:
as §2

The target of data set [4] is T1, Prostaglandin G/H synthase 2 (Homo sapiens, UniProt P35354).
T1 sequence (P35354 whole entry): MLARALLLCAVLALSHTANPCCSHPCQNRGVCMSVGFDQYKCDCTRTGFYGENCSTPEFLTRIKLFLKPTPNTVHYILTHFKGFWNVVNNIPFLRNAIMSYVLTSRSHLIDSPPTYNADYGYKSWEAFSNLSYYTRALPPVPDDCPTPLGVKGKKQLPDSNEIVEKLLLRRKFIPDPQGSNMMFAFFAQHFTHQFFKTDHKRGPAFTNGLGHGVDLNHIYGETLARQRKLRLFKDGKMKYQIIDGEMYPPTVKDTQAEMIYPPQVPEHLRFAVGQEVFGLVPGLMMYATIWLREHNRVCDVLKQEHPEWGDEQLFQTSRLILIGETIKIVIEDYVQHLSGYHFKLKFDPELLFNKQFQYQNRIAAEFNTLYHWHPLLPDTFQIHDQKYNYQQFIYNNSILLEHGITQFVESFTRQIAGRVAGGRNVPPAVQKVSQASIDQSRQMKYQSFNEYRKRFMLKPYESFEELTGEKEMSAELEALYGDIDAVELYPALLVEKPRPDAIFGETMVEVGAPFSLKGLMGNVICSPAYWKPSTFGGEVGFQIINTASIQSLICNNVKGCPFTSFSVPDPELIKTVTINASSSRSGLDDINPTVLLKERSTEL
The data set can be described thus: Inhibition of human recombinant COX2 assessed as reduction in PGH2-derived PGF2alpha using arachidonic acid as substrate preincubated for 10 mins followed by substrate addition measured after 2 mins by enzyme immunoassay.

Data set [5] relates to Mus musculus. The data set can be described thus: Acute toxicity in Swiss albino mouse assessed as structural abnormality in myocardium up to 2000 mg/kg, po administered as single dose through gavage measured after 14 days by haematoxylin and eosin staining based assay. It counts as organism-based. Conditions: in vivo, 336 h. The gist of the method:
as §1

Data set [6] addresses T2, Prostaglandin G/H synthase 2 (Homo sapiens) (UniProt P35354).
T2 sequence (whole entry): T1 sequence (P35354 whole entry)
The data set is described as follows: Binding affinity to COX2 (unknown origin) at 100 uM by isothermal titration calorimetry. The gist of the method: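 Isothermal titration calorimetry in HEPES buffer, pH 7.4. The ligand stock is 100 μM in ethanol/HEPES (1:99). The syringe is stirred at 500 rpm and delivers 19 injections of 2 μL into the enzyme-containing cell at 120 s intervals. Heats from buffer-only control titrations are subtracted. The fit gives Ka, ΔH and ΔS. Run in triplicate.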
On the technique in general: Isothermal titration calorimetry measures the heat released or taken up as one component is titrated into another.

Usually IC50 stands for the midpoint of a concentration-inhibition curve. As for `COC(=O)[C@H](CC(C)C)NC(=O)[C@H](Cc1ccccc1)NC(=O)CNC(=O)CN` (H-GGFL-OMe), the Activity result with Mus musculus [1] and in the data set with Mus musculus [5] was “Non-toxic” each time. For the same compound, the outcome with Mus musculus [2] and with Mus musculus [3] was Active. Moreover, the half-inhibitory concentration (IC50) in data set [4] turned out to be 60 nM. In data set [6], this compound registered a Ka of 6.1 ×10⁴ /M.
